RBBP9 inh – inhibitors of human serine hydrolase RBBP9; O75884; 0.2% of 220,000 active; inhibition, % at 7.94 µM; recombinant RBBP9, FP-Rh probe fluorescence polarization;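 active = inhibition above the campaign mean of all tested compounds plus 3 SD, cut at about 14% in these data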
Target sequence (O75884 whole entry, looked up): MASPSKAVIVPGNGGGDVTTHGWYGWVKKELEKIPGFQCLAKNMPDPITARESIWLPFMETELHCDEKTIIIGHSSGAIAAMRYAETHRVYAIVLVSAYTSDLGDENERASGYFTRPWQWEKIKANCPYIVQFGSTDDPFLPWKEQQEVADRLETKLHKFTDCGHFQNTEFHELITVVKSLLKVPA
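Assay system: recombinant human RBBP9; Reagent: Serine-hydrolase probe FP-Rh, 375 nM pre-mixing; Doses: 7.94 µM single dose, 0.794% DMSO; Incubation: 30 min then 45 min, 25 °C; Detection: fluorescence polarization (mP), excitation 525 nm, emission 598 nm; Evaluation: percent inhibition from mP, scaled between DMSO and no-protein wells.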
PRMT1 FP inh – blocks human protein arginine methyltransferase 1 | recombinant PRMT1, activity-based probe fluorescence polarization | inhibition, % at 2.79 µM | Q99873 | 1.3% of 370,000 active;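 active = inhibition above about 21% made by adding two undisclosed values, limit read from the data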
MBD2 DNA inh – inhibitors of human MBD2 binding to methylated oligonucleotide; Q9UBB5; TR-FRET; inhibition, % at 4.4 µM; 0.31% of 370,000 active; AID 686964; in the data active = inhibition above about 13%
Target sequence (Q9UBB5 whole entry, looked up): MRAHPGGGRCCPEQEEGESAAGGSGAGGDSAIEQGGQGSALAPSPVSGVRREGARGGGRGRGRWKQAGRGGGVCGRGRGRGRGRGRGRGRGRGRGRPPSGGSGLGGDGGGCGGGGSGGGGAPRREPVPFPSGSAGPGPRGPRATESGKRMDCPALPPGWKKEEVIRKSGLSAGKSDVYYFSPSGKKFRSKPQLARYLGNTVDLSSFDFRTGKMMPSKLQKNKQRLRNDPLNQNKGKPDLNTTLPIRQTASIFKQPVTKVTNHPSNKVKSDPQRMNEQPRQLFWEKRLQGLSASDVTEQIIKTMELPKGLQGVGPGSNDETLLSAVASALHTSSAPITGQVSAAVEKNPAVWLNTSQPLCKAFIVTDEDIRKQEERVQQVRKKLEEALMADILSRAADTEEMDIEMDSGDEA
UHRF1 binding – human UHRF1 methylated DNA binding inhibitors; AID 687016; 0.75% of 370,000 active; inhibition, % at 4.4 µM; UHRF1 binding to methylated oligo, TR-FRET; in the data active = inhibition above about 21%;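 also: UHRF1 SRA domain binding a hemimethylated CpG hairpin DNA probe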
LEDGF integ inh – blocks HIV-1 LEDGF/p75-dependent DNA integration; TR-FRET IN-LEDGF/p75 DNA integration, Eu/Cy5; inhibition, % at 3.7 µM; 0.64% of 370,000 active;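 active = inhibition above the screen-wide mean plus 3 SD, cut at about 13% in these data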;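 also: signal is the Cy5 over europium emission ratio at 671 and 618 nm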
ABHD5 PLIN5 PPI – inhibitors of human ABHD5-perilipin-5 interaction | Split G. princeps luciferase complementation, luminescence, 4 h | inhibition, % at 4 µM | 0.78% of 360,000 active;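 active = inhibition above the mean inhibition across every tested compound plus 3 SD, cut at about 22% in these data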
Of the large screens only hits and unclear results are named; the others gave an inactive call. Only some compounds are listed: those with a hit (about 3.1% of all), similar ones and a draw of the others.

C=C1C(=O)C23CCC4C(C)(C(=O)OC)CCCC4(C)C2CCC1(O)C3 (configuration not stated)	PRMT1 FP inh 29, ABHD5 PLIN5 PPI 72 (no result: RBBP9 inh)
CCOc1ccccc1NC(=O)COC(=O)COc1c(Cl)cc(Cl)c2ccc(C)nc12	UHRF1 binding 37 (no result: RBBP9 inh)
O=C(/C(=C(\[O-])c1ccccc1)[n+]1ccc2ccccc2c1)c1ccc(Cl)cc1	UHRF1 binding 25
COc1ccc(C(=O)CSc2nnc(-c3n[nH]c4c3CCC4)n2N)cc1OC	none (no result: RBBP9 inh, ABHD5 PLIN5 PPI)
Cc1c(Cc2ccc3c(c2)OCO3)sc(NC(=O)c2cccc3ccccc23)c1C(N)=O	none
CC(C)C[C@H](NC(=O)N1CCn2c1nc1ccccc12)C(=O)NCCc1ccccc1	UHRF1 binding 52 (no result: RBBP9 inh)
Nc1c(/C=C2/C=CC(=O)C(O)=C2)c(=O)nc2sc(CC(=O)N3CCCCC3)nn12	UHRF1 binding 26, LEDGF integ inh 16 (no result: RBBP9 inh)
Cc1cc2c(SCc3ccccc3Cl)nc(N)nc2nc1C	PRMT1 FP inh 24 (no result: RBBP9 inh)
CCOC(=O)c1ccc(N2C(=O)CC(N3CCCC(C)C3)C2=O)cc1 (configuration not stated)	none
COCc1cc(N2CCNC[C@@H]2C)ccc1N1CCN(Cc2ccccc2)[C@H](C)C1	none (no result: RBBP9 inh, ABHD5 PLIN5 PPI)
Cc1ccccc1C(=O)N=c1ccn(-c2nc3ccccc3nc2NS(=O)(=O)c2ccc(F)cc2)cc1	UHRF1 binding 21 (no result: RBBP9 inh)
COc1ccc(CCNC(=O)Nc2cccs2)c(OC)c1	PRMT1 FP inh 22.6 (no result: RBBP9 inh)
CCOc1ccccc1NC(=O)C1=C(C)NC(=O)NC1c1cccc(OC)c1OC (configuration not stated)	UHRF1 binding 23
CC(C)(C)c1cc[n+](/C(C(=S)Nc2ccccc2F)=C(/[O-])c2ccc3c(c2)OCCO3)cc1	PRMT1 FP inh 24
CC(O)(c1ccc(F)c(F)c1)c1nc(-c2ccoc2)cs1 (configuration not stated)	ABHD5 PLIN5 PPI 22 (no result: RBBP9 inh)
CCOc1cccc(-c2nn3c(-c4cccc(C)c4)nnc3s2)c1	none (no result: RBBP9 inh, ABHD5 PLIN5 PPI)
COC(=O)c1ccc2nc(-c3cccc(Cl)c3)c(Cc3ccccc3C(F)(F)F)n2c1	UHRF1 binding 22.1 (no result: RBBP9 inh, ABHD5 PLIN5 PPI)
O=C(Cn1sc2ccccc2c1=O)NC12CC3CC(CC(C3)C1)C2	ABHD5 PLIN5 PPI 59 (no result: PRMT1 FP inh, MBD2 DNA inh, UHRF1 binding, LEDGF integ inh)
CCOC(=O)[C@@]12CN(C(=O)OC(C)(C)C)CC=C1N(Cc1ccc(OC)cc1)C(=O)[C@H]2CC(=O)NCCCCc1ccccc1	none (no result: RBBP9 inh, ABHD5 PLIN5 PPI)
COc1ccccc1CCn1cnc(-c2ccc(Br)cc2)c1CC(C)C	none (no result: RBBP9 inh, ABHD5 PLIN5 PPI)
CN(CCNC(=O)CCCOc1cc(=O)n(C)c2ccccc12)Cc1ccccc1	UHRF1 binding 21
COc1ccc(-n2cc(COC(=O)NCCc3c[nH]c4ccccc34)nn2)cc1	none (no result: RBBP9 inh, ABHD5 PLIN5 PPI)
O=c1c(O[C@@H]2O[C@H](CO)[C@H](O)[C@H](O)[C@H]2O)c(-c2ccc(O)c(O)c2)oc2cc(O)cc(O)c12	none (no result: PRMT1 FP inh, MBD2 DNA inh, UHRF1 binding, LEDGF integ inh, ABHD5 PLIN5 PPI)
CNC(=S)Nc1cc(OC)c(NC(=O)c2ccco2)cc1OC	UHRF1 binding 42.8
Cc1ccnc(-n2c(C)cc(C=O)c2C)c1	UHRF1 binding 23.2
CCOC(=O)N1CCN(C(=O)C[C@H]2C(=O)N(CCCOC)C3=CCCC[C@@]32C(=O)OCC)CC1	none (no result: RBBP9 inh, ABHD5 PLIN5 PPI)
CCOC(=O)[C@]12CCCC=C1N(Cc1ccc(OC)cc1)C(=O)[C@@H]2CC(=O)N1CCN(C(=O)c2ccco2)CC1	none (no result: RBBP9 inh, ABHD5 PLIN5 PPI)
NC(=O)C1CCN(c2ncc(Br)s2)CC1	PRMT1 FP inh 22 (no result: RBBP9 inh, ABHD5 PLIN5 PPI)
COC[C@H]1CCCN1c1cccc2c1S(=O)(=O)N(C1CC1)CC[C@@H](C)O2	none (no result: RBBP9 inh, ABHD5 PLIN5 PPI)
O=C(Cc1ccc(Cl)cc1Cl)NCc1cccnc1	UHRF1 binding 21 (no result: RBBP9 inh)
Cc1ccc(Cn2cc(CN3[C@H](C)COc4cc(Br)ccc4S3(=O)=O)nn2)cc1	none (no result: RBBP9 inh, ABHD5 PLIN5 PPI)
COC(=O)c1ccc2nc(-c3cccc(Cl)c3)c(Cc3ccsc3)n2c1	UHRF1 binding 22.4 (no result: RBBP9 inh)
c1cnc(SCC2CCCCC2)c(-c2nc3ccccc3[nH]2)c1	none (no result: RBBP9 inh, ABHD5 PLIN5 PPI)
Cc1ccc(/C=C/C(=O)NCc2ccccn2)o1	PRMT1 FP inh 21
CCN(CC)C(=O)O[C@H]1CC[C@@]23CCCN2C(=O)CCC[C@H]3[C@H]1C	none (no result: RBBP9 inh, ABHD5 PLIN5 PPI)
Cc1ccc2nc(C3CCCCC3)c(Cc3ccccc3C(F)(F)F)n2c1	none (no result: RBBP9 inh)
C[C@@H]1CN([C@@H](C)CO)S(=O)(=O)c2ccc(Br)cc2O[C@H]1CN(C)C(=O)Nc1ccc2c(c1)OCO2	UHRF1 binding 56.1 (no result: RBBP9 inh)
CC[C@]12c3[nH]c4cc(-c5ccco5)ccc4c3CCN1C(=O)[C@@H](CC(=O)NC/C=C(\C)CCC=C(C)C)C[C@@H]2C(=O)N1CCN(C(=O)C2CC2)CC1	PRMT1 FP inh 23.2 (no result: RBBP9 inh)
COc1ccccc1CCn1cnc(-c2cccc(Br)c2)c1CC(C)C	none (no result: RBBP9 inh, ABHD5 PLIN5 PPI)
O=C1N=c2ccccc2=C1c1c(O)n(-c2cccc(F)c2)[nH]c1=O	PRMT1 FP inh 21
Cc1cc(C(=O)O)ccc1-c1ccc(/C=C2\SC(=O)N(CC(=O)Nc3ccc4c(c3)OCO4)C2=O)o1	UHRF1 binding 24 (no result: RBBP9 inh)
O=C(CSC1=NC(=O)C(c2ccccc2)C(=O)N1)Nc1ccccc1[N+](=O)[O-] (configuration not stated)	none
C=CCN1C(=O)N/C(=C/c2ccc(N3CCOCC3)o2)C1=O	none (no result: ABHD5 PLIN5 PPI)
CCN(CC)C(=O)CSc1nnc(-c2ccc(C(C)(C)C)cc2)n1Cc1ccco1	none (no result: RBBP9 inh, ABHD5 PLIN5 PPI)
CCOC(=O)C1=C(C)N=C2SCCC(=O)N2C1c1ccc(OC)cc1 (configuration not stated)	none (no result: PRMT1 FP inh, MBD2 DNA inh, UHRF1 binding, LEDGF integ inh, ABHD5 PLIN5 PPI)
CC(=O)ON=C1C=CC(=C(C#N)c2ccccc2)C=C1	PRMT1 FP inh 24 (no result: RBBP9 inh)
CS(=O)(=O)c1ccccc1-c1nnc(NC(=O)c2ccc3ncsc3c2)o1	PRMT1 FP inh 28 (no result: RBBP9 inh)
CN(CCc1ccccc1)C(=O)c1cccc(NC(=O)Cc2cccc(NC(=O)C3CCN(C(=O)C4CC4)CC3)c2)c1	UHRF1 binding 96 (no result: RBBP9 inh)
c1ccc(CNC2CCC23CCC(c2ccccc2)CC3)cc1 (configuration not stated)	UHRF1 binding 81 (no result: RBBP9 inh, ABHD5 PLIN5 PPI)
COc1ccc(NC(=O)c2c[nH]n3c(=O)cc(C4CCN(C(=O)OC(C)(C)C)CC4)nc23)cc1Cl	UHRF1 binding 39
C[C@H]1[C@@H](OC(=O)Nc2cccc(Cl)c2)CC[C@@]23CCCN2C(=O)CCC[C@@H]13	none (no result: RBBP9 inh, ABHD5 PLIN5 PPI)
O=S(=O)([N-]c1nc2ccccc2nc1-[n+]1ccc(-c2ccncc2)cc1)c1ccccc1	PRMT1 FP inh 22
COc1cc(CC(=O)OCc2cccc([N+](=O)[O-])c2)cc(OC)c1OC	none (no result: RBBP9 inh)
CCOC(=O)[C@@]12CN(C(=O)OC(C)(C)C)CC=C1N(Cc1ccc(OC)cc1)C(=O)[C@H]2CC(=O)NCCc1ccccc1OC	none (no result: RBBP9 inh, ABHD5 PLIN5 PPI)
CCC(=O)/C=C1/Sc2ccc(OC)cc2N1CCO	none
CC1=C(C(=O)N2CCOCC2)CC(CC(=O)NC2CCCCC2)C(=O)N1Cc1ccccc1 (configuration not stated)	UHRF1 binding 22.2 (no result: RBBP9 inh)
CSc1nc(O)c(Nc2ccccc2)c(=O)[nH]1	none (no result: RBBP9 inh)
Cc1cccc(N(CC(=O)NC2CCCC2)C(=O)c2nsc(Cl)c2Cl)c1C	none
CCOc1ccc(S(=O)(=O)N(C)CC(=O)NCc2ccco2)cc1	none (no result: RBBP9 inh)
O=C1CCC2(CCC(c3ccccc3)CC2)N1CCO (configuration not stated)	none (no result: RBBP9 inh, ABHD5 PLIN5 PPI)

Screening data as filed in PubChem.
